According to ChEMBL document CHEMBL1157796, “Coumarins from Galipea panamensis and Their Activity against Leishmania panamensis” (J Nat Prod, 2010):
Values after ≈ are worked out from the molar mass of the structure shown.

Tests used:
[1] = Cytotoxicity against human U937 cells; format: cell-based, U-937
[2] = system: Leishmania panamensis; test: Antimicrobial activity against Leishmania panamensis M/HOM//87/UA140 transfected with p6.5-egfp after 72 hrs by MTT assay; format: functional, organism-based; conditions: M/HOM//87/UA140, 72 h
Procedure, shortened: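 Axenic amastigotes of L. panamensis M/HOM//87/UA140 epirGFP strain (1 × 10^6 parasites/mL) incubated at 32 °C in Schneider's Drosophila medium pH 5.2 with 20% heat-inactivated FCS. Six concentrations, 3.1-100 µg/mL, from DMSO solutions, 72 h. MTT then added for 4 h, stopped with 2-propanol/SDS, OD 570 nm. DMSO-treated and untreated parasites as controls, amphotericin B as reference. Two independent experiments in triplicate, EC50 by Probit analysis.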

[3] = Selectivity index, ratio of CC50 for human U937 cells to EC50 for Leishmania panamensis M/HOM//87/UA140; format: toxicity, cell-based, U-937; conditions: read-out: Selectivity Index

SMILES | CC50 [1] | EC50 [2] | selectivity ratio [3]
COc1ccc2ccc(=O)oc2c1-c1cocc1C | 33 µg/mL (≈ 129 µM) | 10 µg/mL (≈ 39 µM) | 3
C=C(C)[C@H]1O[C@@H]1c1c(OC[C@H]2OC2(C)C)ccc2ccc(=O)oc12 (relative stereo) | 9.7 µg/mL (≈ 29.5 µM) | 10 µg/mL (≈ 30.5 µM) | 1
COc1ccc2ccc(=O)oc2c1C(C=O)=C(C)C [MURRALONGIN] | 121 µg/mL (≈ 470 µM) | > 100 µg/mL | –
C=C(C)[C@H]1O[C@@H]1c1c(OC)ccc2ccc(=O)oc12 [PHEBALOSIN] | 20.7 µg/mL (≈ 80.1 µM) | – | 1.5
